The results in this text go back to ChEMBL document CHEMBL3734668, “Evaluation of small molecule SecA inhibitors against methicillin-resistant Staphylococcus aureus” (Bioorg Med Chem, 2015).

In brackets after ≈: the same amount, converted by molar mass. Activity calls are given as the source filed them. The rule behind the calls is not given here. Some results are limits rather than exact numbers.

As usually defined, the MIC is the least concentration at which growth counts as inhibited. Lower therefore signals greater potency. What is called IC50 is the concentration that inhibits the measured activity by half. Low readings indicate higher potency, high ones lower potency.

For data set [1], the system named is Staphylococcus aureus. The data set can be described thus: Bactericidal activity against Methicillin resistant Staphylococcus aureus Mu50 assessed as CFU reduction at 30 uM for 1 hr. It counts as functional. A digest of the protocol: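 Log-phase Mu50 cultures (OD600 ≈ 0.5) mixed with a range of inhibitor concentrations, shaken 1,000 rpm at 37 °C for 1 hr under normal room light. Cultures then serially diluted in LB, plated on LB agar and incubated overnight at 37 °C. Activity expressed as reduction in CFU relative to untreated control containing matching DMSO.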

In data set [2] the target is T1, Protein translocase subunit SecA 1 (Staphylococcus aureus (strain NCTC 8325)) (UniProt O06446).
T1 sequence (whole entry): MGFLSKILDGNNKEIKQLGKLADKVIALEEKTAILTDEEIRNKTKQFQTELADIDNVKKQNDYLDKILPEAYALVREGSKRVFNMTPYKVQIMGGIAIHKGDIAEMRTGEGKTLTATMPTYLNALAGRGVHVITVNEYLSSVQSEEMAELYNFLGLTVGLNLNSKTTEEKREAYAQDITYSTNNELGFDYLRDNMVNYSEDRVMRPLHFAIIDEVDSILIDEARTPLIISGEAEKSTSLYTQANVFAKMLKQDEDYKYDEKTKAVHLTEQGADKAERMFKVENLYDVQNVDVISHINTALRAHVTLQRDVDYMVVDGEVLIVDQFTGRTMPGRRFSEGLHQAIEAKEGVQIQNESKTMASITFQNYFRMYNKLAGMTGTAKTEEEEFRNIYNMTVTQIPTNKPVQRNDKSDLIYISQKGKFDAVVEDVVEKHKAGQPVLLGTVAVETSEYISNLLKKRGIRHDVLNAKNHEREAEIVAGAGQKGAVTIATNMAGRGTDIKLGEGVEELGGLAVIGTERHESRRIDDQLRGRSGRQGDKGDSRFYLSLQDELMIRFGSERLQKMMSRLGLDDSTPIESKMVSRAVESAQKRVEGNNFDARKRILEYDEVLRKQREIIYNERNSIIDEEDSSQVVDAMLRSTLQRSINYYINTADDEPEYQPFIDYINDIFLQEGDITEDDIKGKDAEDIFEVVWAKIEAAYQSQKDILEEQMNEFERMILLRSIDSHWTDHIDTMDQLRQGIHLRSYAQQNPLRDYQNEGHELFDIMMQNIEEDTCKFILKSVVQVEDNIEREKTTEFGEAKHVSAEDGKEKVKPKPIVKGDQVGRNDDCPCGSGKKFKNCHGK
The data set is described as follows: Inhibition of Staphylococcus aureus SecA1 assessed as reduction in secretion of TSST-1 at 10 uM by Western blot analysis. A digest of the protocol: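 S. aureus Mu50 grown in LB at 37 °C; inhibitor added at mid-log phase and cultures sampled at several time points. Supernatants separated by centrifugation, filtered 0.45 μm, and probed by Western blot with antibodies to α-hemolysin, TSST-1 or enterotoxin B.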
A general note: In western blotting, separated proteins are transferred to a membrane and probed.

For data set [3], the system named is Staphylococcus aureus. The data set can be described thus: Bacteriostatic activity against wild type Staphylococcus aureus 8325-4. The class given is functional. Summed up:
(§1)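 Broth microdilution MIC per CLSI guidance in LB, 37 °C, shaking 250 rpm, 24 hr; run in triplicate in three separate experiments. MIC taken as lowest inhibitor concentration with no growth. Compounds from DMSO stocks; untreated controls carry equal DMSO.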

For data set [4], the system named is Staphylococcus aureus. The data set is described as follows: Bacteriostatic activity against Staphylococcus aureus ATCC 6538 after 24 hrs. It counts as functional. The note with it: ATCC 6538, 24 h.
In data set [5] the target is T2, Protein translocase subunit SecA 1 (Staphylococcus aureus (strain NCTC 8325), UniProt O06446).
T2 sequence (O06446 whole entry): T1 sequence (whole entry)
The data set is described as follows: Inhibition of Staphylococcus aureus ATCC 35556 SecA1 liposome dependent proOmpA translocation incubated for 1.5 hrs measured by Western blot analysis. A digest of the protocol:
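Per 0.1 ml: 50 mM Tris-HCl pH 7.6, 20 mM NH4Cl, 25 mM KCl, 2 mM Mg(OAc)2, ATP-regenerating system, 1.5 μg SaSecA1, 100 ng SecB, 120 ng proOmpA, 120 μg liposomes, with varying inhibitor; 30 °C, 1.5 hr. Translocated proOmpA scored as proteinase K-protected, quantified by Western blot; n = 3.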

The test system of data set [6] is Staphylococcus aureus. The data set is described as follows: Bacteriostatic activity against Staphylococcus aureus K2361 overexpressing NorA. It counts as functional. Summed up:
as §1

In data set [7] the test system is Staphylococcus aureus. The data set can be described thus: Potency index, ratio of MIC for vancomysin to MIC for test compound against Methicillin resistant Staphylococcus aureus. The class given is functional.
The test system of data set [8] is Staphylococcus aureus. The data set is described as follows: Potency index, ratio of MIC for ampicillin to MIC for test compound against Methicillin resistant Staphylococcus aureus. The class given is functional.
Data set [9] has as its target T2, Protein translocase subunit SecA 1. The data set is described as follows: Inhibition of Staphylococcus aureus ATCC 35556 SecA1 liposomal ion channel activity in Xenopus laevis oocytes incubated for 3 hrs measured by recording ion current for 1 min. It counts as cell-based. A digest of the protocol:
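Xenopus laevis oocytes injected at animal pole with 50 nl containing 120 ng liposomes, 120 ng SaSecA1, 14 ng proOmpA, 2 mM ATP, 1 mM Mg(OAc)2 plus varying inhibitor. Incubated 3 hr at 23 °C, then ion current recorded continuously 1 min.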

For data set [10], the system named is Staphylococcus aureus. The data set can be described thus: Potency index, ratio of MIC for polymyxin B to MIC for test compound against Methicillin resistant Staphylococcus aureus. The class given is functional.
Data set [11] concerns Staphylococcus aureus. The data set is described as follows: Bactericidal activity against Methicillin sensitive Staphylococcus aureus ATCC 6538 assessed as CFU reduction for 1 hr. It counts as functional, organism-based. Summed up:
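Log-phase LB cultures (OD600 ≈ 0.5) mixed with a range of inhibitor concentrations, shaken at 1,000 rpm, 37 °C, 1 hr, under normal room light. Cultures serially diluted in LB, plated on LB agar, incubated overnight at 37 °C. CFU counted; bactericidal effect taken as CFU reduction versus untreated control.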

In data set [12] the test system is Staphylococcus aureus. The data set is described as follows: Bacteriostatic activity against Staphylococcus aureus Mu50 after 24 hrs. The note with it: Mu50, 24 h. The class given is functional. A digest of the protocol:
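Broth microdilution per CLSI guidelines in LB. Inhibitor added to dilute early-log culture (OD600 ≈ 0.05), 37 °C, 250 rpm, 24 hrs. Run in triplicate in three separate experiments. MIC read as the lowest concentration with no growth.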

The subject of data set [13] is Staphylococcus aureus. The data set can be described thus: Potency index, ratio of MIC for rifampicin to MIC for test compound against Methicillin resistant Staphylococcus aureus. The class given is functional.
In data set [14] the test system is Staphylococcus aureus. The data set is described as follows: Potency index, ratio of MIC for norfloxacin to MIC for test compound against Methicillin resistant Staphylococcus aureus. The class given is functional.
For data set [15], the system named is Staphylococcus aureus. The data set can be described thus: Potency index, ratio of MIC for erythromycin to MIC for test compound against Methicillin resistant Staphylococcus aureus. It counts as functional.
In data set [16] the test system is Staphylococcus aureus. The data set can be described thus: Effect on general protein synthesis in Staphylococcus aureus Mu50 at 10 uM measured within 15 hrs. It counts as ADME, organism-based. As to conditions: in vivo.
The test system of data set [17] is Staphylococcus aureus. The data set is described as follows: Bacteriostatic activity against Staphylococcus aureus N315 after 24 hrs. It counts as functional. As to conditions: N315, 24 h. A digest of the protocol: as §1

For the molecule `CCCCCCC1c2ccc(O)cc2Oc2cc(O)ccc21`, the figures for the Activity in [1], in data set [11] and in data set [16] were >3 log10CFU/ml, “Dose-dependent effect” and “Non-toxic”, respectively. In addition, in data set [2], the inhibition result was “Active”. The MIC in data set [3], in [4], in data set [6], in data set [12] and in data set [17] was 4 µg/mL (≈ 13.4 µM) in each case. Further, the figures for the IC50 in data set [5] and in data set [9] were 4 µM and 1 µM, respectively. The Ratio in [7] was determined as 2; in data set [8] it was 250; in data set [10], 7; in [13], 250; in [14] it was 7; in [15] it was 250.
